# A selection: hits, their analogues and other compounds. The true share with any hit is near 2.1%.
# MsrA act = bovine MsrA enzyme activators, primary screen, biochemical, absorbance, HTS. Methionine sulfoxide reductase A (Bos taurus). purified bovine MsrA, absorbance read-out. activation, % at 10.6 µM. hit rate 0.3% among 360,000; in the data active = activation above about 7.5%
# VIM-2 inhibitor = VIM-2 metallo-beta-lactamase inhibitors, primary screen, biochemical, epi-absorbance readout, Pseudomonas aeruginosa enzyme; purified VIM-2, nitrocefin hydrolysis, epi-absorbance fluorescence; inhibition, % at 5.6 µM; hit rate 0.89% among 290,000;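 active = inhibition above the mean of all tested compounds plus 3 SD, cutoff set per screening run, cut at about 7.5% in these data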;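 note: red hydrolysis product quenches plate fluorescence so inhibitors raise well fluorescence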
# PKA-R1A act = activators of PKA-R1A holoenzyme, primary screen, biochemical, fluorescence polarization, Cy5-IP20, bovine R1A, mouse PKAc; cAMP-dependent protein kinase type I-alpha regulatory subunit (Bos taurus) + …; PKA-R1A dissociation; scaled: DMSO 0%, 113 µM cGMP 100%; activation, % at 11.4 µM; hit rate 0.083% among 340,000; AID 504707, 2011;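 active = percent activation above the mean of all tested compounds plus 3 SD, cut at about 19% in these data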;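 note: higher means more PKAc released from R1A so a rise in polarization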
# MsrA inh = bovine MsrA enzyme inhibitors, primary screen, biochemical, absorbance, HTS. purified bovine MsrA, absorbance read-out. inhibition, % at 15.5 µM. hit rate 0.75% among 360,000; in the data active = inhibition above about 4.5%
# IMP-1 inh = IMP-1 metallo-beta-lactamase inhibitors, primary screen, biochemical, epi-absorbance readout, Pseudomonas aeruginosa enzyme; metallo-beta-lactamase IMP-1 (Pseudomonas aeruginosa); purified IMP-1, nitrocefin hydrolysis, epi-absorbance fluorescence; inhibition, % at 5.6 µM; hit rate 0.45% among 290,000; AID 1556, 2009;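 active = inhibition above the mean plus 3 SD of all compounds in the same screening run, cut at about 4.5% in these data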
#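 system = purified recombinant IMP-1 beta-lactamase | amount = 0.2 nM IMP-1, as dispensed | medium = HEPES buffer pH 7.1 with ZnSO4 and Brij 35 | times = 25 °C, 15 min preincubation, 25 min reaction | detection = plate fluorescence quenching by hydrolysis product, ex 480/em 530 nm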
# PKA-R2B activ = activators of PKA-R2B holoenzyme, primary screen, biochemical, fluorescence polarization, Cy5-IP20, human | activation, % at 11.4 µM | AID 504700, 2011 | PKA-R2B holoenzyme dissociation; R2B truncated from residue 108, S112A mutant; 0% DMSO only, 100% 113 µM cGMP | hit rate 0.079% among 340,000;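 active = activation above a cutoff set at the mean over all compounds plus 3 SD, cut at about 18% in these data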;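 note: higher means more holoenzyme dissociation and a rise in polarization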
# Target sequence (P31323 whole entry, looked up, other chains not shown, the tested form may be a part): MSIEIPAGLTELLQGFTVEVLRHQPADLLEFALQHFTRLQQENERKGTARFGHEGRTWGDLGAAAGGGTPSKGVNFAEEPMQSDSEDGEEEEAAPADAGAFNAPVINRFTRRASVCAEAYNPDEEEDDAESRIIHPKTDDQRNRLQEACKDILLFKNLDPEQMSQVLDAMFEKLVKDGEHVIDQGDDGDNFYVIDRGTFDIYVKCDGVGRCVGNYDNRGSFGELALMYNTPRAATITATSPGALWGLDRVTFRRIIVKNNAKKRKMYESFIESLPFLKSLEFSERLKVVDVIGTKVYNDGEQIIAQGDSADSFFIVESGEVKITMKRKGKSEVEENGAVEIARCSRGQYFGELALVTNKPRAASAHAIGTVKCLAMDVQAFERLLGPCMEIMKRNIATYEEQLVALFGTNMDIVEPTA
# R2B FP artifact = fluorescence polarization artefacts, biochemical, artefact control for PKA-R2B activator project. shares compounds with PKA-R2B activ. FP artifact counterscreen. activation, % at 11.4 µM. hit rate 6% among 270. AID 504796, 2011; in the data active = activation above about 20%;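 note: Cy5 labelled IP20 peptide probe with compound but no PKA protein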
# PKA-R2B confirm = activators of PKA-R2B holoenzyme, confirmation, biochemical, fluorescence polarization, human. hit rate 9% among 270. activation, % at 11.4 µM. PKA-R2B complex, activation. shares compounds with PKA-R2B activ. AID 504797, 2011; in the data active = activation above about 19%
# Target sequence (P31323 whole entry, looked up): as the sequence (P31323 whole entry, looked up, other chains not shown, the tested form may be a part) above
# Hits are given with their value; - = inactive; . = no result shown.
SMILES,MsrA act,VIM-2 inhibitor,PKA-R1A act,MsrA inh,IMP-1 inh,PKA-R2B activ,R2B FP artifact,PKA-R2B confirm
O=C1CC2(CCCC2)CC(=O)N1CCCCN1CCN(c2ncccn2)CC1,-,-,-,-,-,23.3,-,-
Cc1nc(CCNC(=O)CC2C(=O)NCCN2Cc2ccoc2)nc2c1CCCC2 (stereo unspecified),-,-,-,-,-,22.6,-,-
CC(C)[C@H](NC(=O)c1ccc(Cl)cc1Cl)C(=O)NNc1cccc(C(=O)O)c1,-,.,-,-,.,-,.,.
CN1C2CCC1CC(NC(=O)c1cc(S(=O)(=O)N(C)C)c(Cl)cc1Cl)C2 (stereo unspecified),-,.,-,-,.,19.0,-,-
O=S(=O)(c1ccc2c(c1)OCCO2)N1CCC(c2nc3ccccc3[nH]2)CC1,-,-,-,-,-,18.7,-,-
O=C(COC(=O)c1cc(-c2cccs2)nc2ccccc12)NCc1ccco1,-,-,-,-,-,-,.,.
CCOc1ccc(CN(C)C(=O)c2ccc3c(c2)NC(=O)C(C)S3)cc1OC (stereo unspecified),-,.,-,-,.,-,.,.
Cc1nc(C(C)NC(=O)c2cc(COc3ccc(C)c(C)c3)on2)c(C)s1 (stereo unspecified),-,-,-,-,-,-,.,.
CCc1nnc(NC(=O)CSc2nnc(C)n2-c2ccc(C)cc2)s1,-,-,-,-,-,18.8,-,-
Cn1c(C(=O)Nc2ccccc2)cc2sccc21,-,-,-,-,-,-,.,.
CCC(c1nc2ccccc2[nH]1)N(Cc1cccnc1)C(=O)c1cc(-c2ccccc2)on1 (stereo unspecified),-,.,.,-,.,.,.,.
C=C1CSc2nc(=O)c3c4c(sc3n21)CCC4,-,.,-,-,.,19.8,-,-
C=CCN=C1CC(C)(C)CC(=O)/C1=C(\O)c1ccccc1,-,-,-,-,-,-,.,.
Cc1cc(C(=O)c2ccccc2)c(NC(=O)CN2CCOCC2)s1,-,-,-,-,-,18.5,-,-
COc1ccc(-c2noc(CN(C(=O)c3ccc4c(c3)OCO4)C(C)C)n2)cc1OC,-,.,-,-,.,18.7,-,-
CN(CCO)c1ccc([N+](=O)[O-])cc1C(=O)O,-,-,-,-,-,-,.,.
COCCNC(=O)CN(Cc1ccccc1)C(=O)CCC(=O)Nc1nccs1,-,-,-,-,-,19.1,-,-
COCCn1c(SCC(=O)NCc2ccc(OC)c(OC)c2)nc2ccccc21,-,-,-,-,-,-,.,.
O=C1CCC/C1=C/Nc1cccc(F)c1,-,-,-,-,-,19.0,-,-
Cc1ccc(S(=O)(=O)NC(C)(C)C)cc1C(=O)OCC(=O)N1CCCC1=O,-,.,-,-,.,20.2,-,-
C=CCn1c(SCN2C(=O)c3ccccc3C2=O)nc2ccc(Cl)cc2c1=O,-,-,-,-,-,18.7,-,-
Cn1c(=O)c2c(nc(CCc3ccccc3)n2C)n(C)c1=O,-,.,-,-,.,-,.,.
CCOc1ccc2c(c1)c1nnc(SCC(=O)N3CCCCC3C)nc1n2C (stereo unspecified),-,-,-,-,-,-,.,.
O=C(N/N=C/c1cc(O)ccc1[N+](=O)[O-])c1ccc2c(c1)OCCO2,-,-,-,-,-,19.5,-,-
COc1cc(C(=O)NC2CCN(CC(=O)NC3CCCCC3C)CC2)cc(OC)c1OC (stereo unspecified),-,-,-,-,-,18.4,-,-
SMILES,MsrA act,VIM-2 inhibitor,PKA-R1A act,MsrA inh,IMP-1 inh,PKA-R2B activ,R2B FP artifact,PKA-R2B confirm
O=C([C@@H]1CCCN1C(=O)c1cccs1)N1CCN(S(=O)(=O)c2cccc(F)c2)CC1,-,.,-,-,.,-,.,.
Cc1ccc(OCc2cc(C(=O)NC(C)Cc3cnccn3)no2)cc1C (stereo unspecified),-,-,-,-,-,20.6,-,-
COc1ccc(OC)c(-c2cc(-c3cccnc3)nc(N)c2C#N)c1,-,-,-,-,-,19.1,-,-
Cc1cnc(NC(=O)CC2OC(=O)c3ccccc32)s1 (stereo unspecified),-,.,-,-,.,19.4,-,-
O=C(NC1CCCCC1)c1cc(S(=O)(=O)N2CCN(c3ccccc3)CC2)ccc1Cl,-,.,-,-,.,20.0,-,-
O=C(CCN1CCN(C(=O)c2ccco2)CC1)Nc1ccc(F)cc1,-,-,-,-,-,-,.,.
NC(=O)CSc1nnc(COc2ccccc2)n1CCc1ccccc1,-,-,-,-,-,21.5,-,-
CCCCCCCCN1C(=O)[C@@H](CC(=O)NCc2cccc3ccccc23)C[C@@]2(C(=O)OC)C1=C[C@H](C(C)(C)C)O[C@@H]2C,.,.,.,-,.,.,.,.
CCc1nc2c(OCc3ccc(C(F)(F)F)cc3)cccn2c1N(C)C(=O)C1CC1,-,.,.,-,.,.,.,.
CN1CCN(C(=O)/C(=C/c2ccc(N(C)C)cc2)NC(=O)c2ccccc2)CC1,-,-,-,4.6,-,20.3,-,-
COc1ccc(OC)c(C(=O)c2coc3ccc(OC(C)=O)cc23)c1,-,-,-,-,-,21.3,-,-
NC(=O)Nc1ccc(Cl)cc1,-,-,-,-,-,22.6,-,-
CCCCCCCCCCCCCCCC[N+](C)(C)CCN(Cc1ccc(OC)cc1)c1ncccn1,-,.,-,.,.,30.0,-,35.6
C[n+]1ccc2[nH]c3ccccc3c2c1,-,.,.,-,.,.,.,.
COCc1cc(N2CCNC[C@H]2C)ccc1N1CCN(Cc2ccccc2)[C@H](C)C1,.,.,.,-,.,.,.,.
COC(=O)c1ccc(N2CCN(S(=O)(=O)c3c(C)cc(C)cc3C)CC2)c([N+](=O)[O-])c1,-,-,-,-,-,18.5,-,-
COc1cccc(NC(=O)C(=O)NCCCN2CCCC2=O)c1,-,.,-,-,.,20.3,-,-
COc1cc(C2c3c(oc4ccccc4c3=O)C(=O)N2CCN2CCOCC2)cc(OC)c1OC (stereo unspecified),-,.,-,-,.,-,.,.
O=C(NCc1ccco1)c1nn2c(C(F)(F)F)cc(-c3cccs3)nc2c1Cl,-,-,-,-,-,-,.,.
O=C(OCc1ccc(F)cc1)c1cc(=O)c2ccccc2o1,-,-,-,-,-,20.6,-,-
CC(C)CSc1ccc(S(=O)(=O)NCC(=O)O)cc1[N+](=O)[O-],-,-,-,-,-,19.0,-,-

# Screening data deposited in PubChem by The Scripps Research Institute Molecular Screening Center.
